In ChEMBL document CHEMBL1137992, “Long hydrocarbon chain keto diols and diacids that favorably alter lipid disorders in vivo” (J Med Chem, 2004) one finds Activity and Change data, which are given here for three compounds.

Structures are written as SMILES.

Common to all, as to type: functional
For assay [1], the system named is Rattus norvegicus. Nature of the assay: Percent decrease in HDL-cholesterol in obese Zucker rats after 2 weeks of treatment at a dose of 3 mg/kg/day. Also on record: scale not given: the % may be the effect or the level left. The method in brief:
(§1)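 Female Zucker fatty rats [Crl:(Zuc)-faBR], 10–12 weeks, 400–500 g, acclimated 7 days on chow. Compound or vehicle (20% EtOH/80% PEG-200) given by daily oral gavage for 2 weeks, 0–100 mg/kg/day. After a 6 h fast, blood was taken before dosing, at 1 wk and at 2 wk. Serum lipids, NEFA and insulin (ELISA) were measured; glucose by glucometer. HDL/non-HDL-C came from Superose 6 gel-filtration profiles. Values are % change from pretreatment, mean ± SEM.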

Assay [2] has as its system Rattus norvegicus. Nature of the assay: Percent increase in nonesterified fatty acids in obese Zucker rats after 2 weeks of treatment at a dose of 100 mg/kg/day. The method in brief:
as §1

In assay [3] the test system is Rattus norvegicus. Briefly: Percent increase in nonesterified fatty acids in obese Zucker rats after 2 weeks of treatment at a dose of 3 mg/kg/day. The method in brief:
as §1

For assay [4], the system named is Rattus norvegicus. Nature of the assay: Percent decrease in nonesterified fatty acids in obese Zucker rats after 1 week of treatment at a dose of 10 mg/kg/day. Details: scale not given: the % may be the effect or the level left. The essentials:
as §1

Assay [5] relates to Rattus norvegicus. Nature of the assay: Amount of glucose in obese Zucker rats after 1 week of treatment at a dose of 30 mg/kg/day. The essentials: (§2)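 Female Zucker fatty rats [Crl:(Zuc)-faBR], 10–12 weeks old (400–500 g), gavaged daily with vehicle (20% EtOH/80% PEG-200, 0.25% of body weight) or compound. After a 6-h fast, blood glucose was read by glucometer from tail-prick blood of unanesthetized rats before dosing and after 1 and 2 weeks. Values are mean ± SEM.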

In assay [6] the test system is Rattus norvegicus. Nature of the assay: Percent increase in triglycerides in obese Zucker rats after 2 weeks of treatment at a dose of 0 mg/kg/day. The essentials: as §1
The test system of assay [7] is Rattus norvegicus. Nature of the assay: Amount of non-HDL-cholesterol in obese Zucker rats at pre-treatment at a dose of 10 mg/kg/day. The essentials:
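Female obese Zucker fatty rats [Crl:(Zuc)-faBR], 10–12 weeks old (400–500 g), on chow. Compound in 20% EtOH/80% PEG-200 (v/v) given by daily oral gavage. After a 6-h fast, serum was taken before dosing and at 7 days (orbital plexus), and at 14 days (cardiac puncture). Lipoprotein cholesterol came from Superose 6HR gel-filtration profiles × serum total cholesterol. Mean ± SEM.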

The subject of assay [8] is Rattus norvegicus. Briefly: Percent increase in nonesterified fatty acids in obese Zucker rats after 2 weeks of treatment at a dose of 0 mg/kg/day. The essentials:
as §1

For assay [9], the system named is Rattus norvegicus. Nature of the assay: Percent decrease in HDL-cholesterol in obese Zucker rats after 1 week of treatment at a dose of 3 mg/kg/day. Also on record: scale not given: the % may be the effect or the level left. The method in brief: as §1
Assay [10] deals with Rattus norvegicus. Nature of the assay: Amount of glucose in obese Zucker rats after 2 weeks of treatment at a dose of 10 mg/kg/day. The essentials:
as §2

The test system of assay [11] is Rattus norvegicus. Briefly: Percent decrease in HDL-cholesterol in obese Zucker rats after 2 weeks of treatment at a dose of 0 mg/kg/day. Also on record: scale not given: the % may be the effect or the level left. The essentials: as §1
Assay [12] deals with Rattus norvegicus. Briefly: Percent increase in non-HDL-cholesterol in obese Zucker rats after 2 weeks of treatment at a dose of 30 mg/kg/day. The essentials: as §1
In assay [13] the test system is Rattus norvegicus. Briefly: Amount of non-HDL-cholesterol in obese Zucker rats after 1 week of treatment at a dose of 100 mg/kg/day. The essentials:
(§3)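 Female Zucker fatty rats [Crl:(Zuc)-faBR], 10–12 weeks old (400–500 g), dosed once daily by oral gavage in 20% EtOH/80% PEG-200 (dose volume 0.25% of body weight). Rats were fasted 6 h and bled before dosing and at day 7 (orbital plexus), and at day 14 (cardiac puncture). Serum cholesterol fractions came from Superose 6 gel-filtration lipoprotein profiles (% peak area × serum total cholesterol). Values are mean ± SEM.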

Assay [14] deals with Rattus norvegicus. Nature of the assay: Amount of non-HDL-cholesterol in obese Zucker rats after 2 weeks of treatment at a dose of 10 mg/kg/day. The method in brief:
as §3

Assay [15] concerns Rattus norvegicus. Nature of the assay: Percent decrease in nonesterified fatty acids in obese Zucker rats after 1 week of treatment at a dose of 30 mg/kg/day. Details: scale not given: the % may be the effect or the level left. The method in brief:
as §1

Assay [16] relates to Rattus norvegicus. Nature of the assay: Percent decrease in triglycerides in obese Zucker rats after 1 week of treatment at a dose of 100 mg/kg/day. Also on record: scale not given: the % may be the effect or the level left. The method in brief:
as §1

Assay [17] concerns Rattus norvegicus. Briefly: Amount of HDL-cholesterol in obese Zucker rats at pre-treatment at a dose of 0 mg/kg/day. The method in brief: as §3
In assay [18] the test system is Rattus norvegicus. Briefly: Percent decrease in insulin in obese Zucker rats after 1 week of treatment at a dose of 10 mg/kg/day. Details: scale not given: the % may be the effect or the level left. The method in brief:
as §1

The test system of assay [19] is Rattus norvegicus. Nature of the assay: Percent decrease in non-HDL-cholesterol in obese Zucker rats after 1 week of treatment at a dose of 100 mg/kg/day. Also on record: scale not given: the % may be the effect or the level left. The method in brief: as §1
Assay [20] concerns Rattus norvegicus. Nature of the assay: Percent decrease in non-HDL-cholesterol in obese Zucker rats after 1 week of treatment at a dose of 30 mg/kg/day. Details: scale not given: the % may be the effect or the level left. The essentials:
as §1

Assay [21] concerns Rattus norvegicus. Briefly: Percentage change of HDL cholesterol levels in obese female Zucker rats after 2 weeks of pre-treatment at a dose of 100 mg/kg/day. The essentials:
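Obese female Zucker fatty rats were gavaged once daily with 30 or 100 mg/kg/day in 20% EtOH/80% PEG-200 for 2 weeks. Sera were collected after a 6 h fast, before dosing, at 1 week (orbital plexus) and at 2 weeks (cardiac puncture). HDL-C was total cholesterol multiplied by HDL area fraction from gel-filtration lipoprotein profiles. Reported as % change from pretreatment ± SEM.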

Assay [22] relates to Rattus norvegicus. Nature of the assay: Amount of triglycerides in obese Zucker rats at pre-treatment at a dose of 100 mg/kg/day. The essentials: (§4)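 Female Zucker fatty rats [Crl:(Zuc)-faBR], 10–12 weeks old (400–500 g), dosed once daily by oral gavage in 20% EtOH/80% PEG-200 for up to 14 days. After a 6-h fast, serum was taken pre-dose, at day 7 (orbital venous plexus, O2/CO2 anaesthesia) and at day 14 (cardiac puncture), stored at −80 °C, and assayed on a Hitachi 912 automatic analyzer. Mean ± SEM.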

Assay [23] relates to Rattus norvegicus. Nature of the assay: Amount of triglycerides in obese Zucker rats after 2 weeks of treatment at a dose of 0 mg/kg/day. The method in brief:
as §4

The test system of assay [24] is Rattus norvegicus. Nature of the assay: Percent increase in HDL-cholesterol in obese Zucker rats after 2 weeks of treatment at a dose of 100 mg/kg/day. The essentials: as §1
For assay [25], the system named is Rattus norvegicus. Briefly: Amount of glucose in obese Zucker rats at pre-treatment at a dose of 30 mg/kg/day. The method in brief: as §2
The subject of assay [26] is Rattus norvegicus. Nature of the assay: Amount of nonesterified fatty acids in obese Zucker rats after 2 weeks of treatment at a dose of 100 mg/kg/day. The method in brief: as §4
The subject of assay [27] is Rattus norvegicus. Nature of the assay: Amount of nonesterified fatty acids in obese Zucker rats after 2 weeks of treatment at a dose of 30 mg/kg/day. The method in brief: as §4
Assay [28] deals with Rattus norvegicus. Nature of the assay: Percent decrease in triglycerides in obese Zucker rats after 2 weeks of treatment at a dose of 30 mg/kg/day. Details: scale not given: the % may be the effect or the level left. The essentials: as §1
Assay [29] has as its system Rattus norvegicus. Briefly: Percent decrease in glucose in obese Zucker rats after 1 week of treatment at a dose of 100 mg/kg/day. Also on record: scale not given: the % may be the effect or the level left. The method in brief:
as §1

Assay [30] deals with Rattus norvegicus. Nature of the assay: Percent decrease in nonesterified fatty acids in obese Zucker rats after 2 weeks of treatment at a dose of 30 mg/kg/day. Details: scale not given: the % may be the effect or the level left. The essentials:
as §1

Assay [31] has as its system Rattus norvegicus. Briefly: Percent decrease in nonesterified fatty acids in obese Zucker rats after 1 week of treatment at a dose of 3 mg/kg/day. Details: scale not given: the % may be the effect or the level left. The essentials:
as §1

Assay [32] relates to Rattus norvegicus. Nature of the assay: Percent increase in glucose in obese Zucker rats after 2 weeks of treatment at a dose of 3 mg/kg/day. The method in brief:
as §1

Assay [33] deals with Rattus norvegicus. Nature of the assay: Percent decrease in nonesterified fatty acids in obese Zucker rats after 2 weeks of treatment at a dose of 3 mg/kg/day. Also on record: scale not given: the % may be the effect or the level left. The essentials:
as §1

As for `CC(C)(CO)CCCCC(=O)CCCCC(C)(C)CO`, the Activity in [1] is -19%; in assay [2], -33%; in assay [3], 45%; in assay [4], -18%; in assay [5] it was 112 mg/dL; in [6] it was 18%. In addition, the Activity in [7] was 25 mg/dL; in [8] it was 33%; in assay [9], -10%; in assay [10], 110 mg/dL; in [11] it was -15%; in [12], 27%. Also, the Activity in assay [13] is 23 mg/dL; in assay [14] it was 25 mg/dL; in [15], -21%.

With `CC(C)(CCCCC(=O)CCCCC(C)(C)C(=O)O)C(=O)O`, the Activity in assay [16] is -60%; in assay [17], 39 mg/dL; in assay [5], 115 mg/dL; in assay [18], -27%; in assay [19] it was -42%; in [7], 40 mg/dL. Moreover, the Activity was -23% in assay [20]; 964 mg/dL in assay [22]; 113 mg/dL in [10]; 1140 mg/dL in assay [23]; 79% in assay [24]; 103 mg/dL in assay [25]. Also, the Activity in [13] is 18 mg/dL; in assay [26], 0.66 mg/dL; in assay [14] it was 27 mg/dL; in assay [27], 1.1 mg/dL; in [15] it was -29%. Also, the Change in assay [21] was found to be 78%.

`CC(C)(CCCCCC(=O)CCCCCC(C)(C)C(=O)O)C(=O)O`: the Activity is given as -17% in assay [4]; -52% in [28]; -21% in [29]; 25% in [6]; -49% in assay [30]; -48% in assay [20]. The Activity in assay [31] is given as -15%; in assay [11], -9%; in assay [32], 8%; in assay [33], -23%.
